From ChEMBL document CHEMBL1153444, “Discovery of dual inhibitors targeting both HIV-1 capsid and human cyclophilin A to inhibit the assembly and uncoating of the viral capsid” (Bioorg Med Chem, 2009) come the findings set out here.

Data set [1] deals with Structural capsid protein (Human immunodeficiency virus 1) (UniProt Q76129). The data set can be described thus: Binding affinity to HIV1 capsid assessed as assembly rate per minute at 2:1 drug to protein ratio by ultraviolet spectrophotometry assay. The method, boiled down:
(§1)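 Turbidity was read at 350 nm every 10 s after a short equilibration delay. Assembly rate (mOD/min) was taken from the initial slope of absorbance versus time.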

Data set [2] is described as follows: Cytotoxicity against human CEM cells. In kind it is cell-based. The settings on record: CEM cells (CCRF-CEM), read-out: TC50 (the source's name).
A short description of data set [3]: Therapeutic index, TC50 for human CEM cells to EC50 for SIV. In kind it is cell-based, CCRF-CEM.
Data set [4] addresses Structural capsid protein (Human immunodeficiency virus 1) (UniProt Q76129). The data set can be described thus: Binding affinity to HIV1 capsid assessed as assembly rate per minute by ultraviolet spectrophotometry assay. The method, boiled down: as §1
Data set [5] has the same target. The data set can be described thus: Binding affinity to HIV1 capsid assessed as assembly rate per minute at 1:1 drug to protein ratio by ultraviolet spectrophotometry assay. The method, boiled down: as §1
For data set [6] the target is unchanged. The data set can be described thus: Binding affinity to HIV1 capsid assessed as assembly rate per minute at 0.5:1 drug to protein ratio by ultraviolet spectrophotometry assay. The method, boiled down: as §1
For data set [7], the target named is T1, Peptidyl-prolyl cis-trans isomerase A (Homo sapiens, UniProt P62937). The data set can be described thus: Inhibition of human cyclophilin A at 6 degC. The method, boiled down:
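PPIase assay at 6 °C in 50 mM HEPES, 100 mM NaCl, using Suc-AAPF-pNA substrate (3 mM stock in THF with 480 mM LiCl). A390 was recorded for 20 s after about a 6 s mixing delay. Cis–trans rate constants came from nonlinear least-squares fits to an integrated first-order equation, and IC₅₀ was calculated from these.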

Data set [8] concerns the target T1, Peptidyl-prolyl cis-trans isomerase A. The data set can be described thus: Binding affinity to human cyclophilin A by intrinsic tryptophan fluorescence titration assay. To be noted: read-out: Kd. The method, boiled down: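 CypA intrinsic tryptophan fluorescence titration in 20 mM Tris–HCl, 100 mM NaCl, pH 7.4, at 25 °C, with compounds from 10 mM DMSO stocks. Excitation was 280 nm and emission was read at 340 nm. Kd was obtained by fitting intensity against final compound concentration to F₀/F = 1 + Ka·C.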

Data set [9] deals with Simian immunodeficiency virus. In words: Antiviral activity against SIV in human CEM cells assessed as inhibition of virus-induced cytopathogenicity. In kind it is functional, organism-based, CCRF-CEM. The method, boiled down: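 SIV syncytium assay in CEM174 cells (2 × 10⁵ cells/ml) infected with 100 TCID₅₀ SIV per well alongside serial compound dilutions. Cultures were kept 5 days at 37 °C in humidified 5% CO₂, then giant-cell formation was scored microscopically. EC₅₀ is the concentration protecting cells from SIV cytopathogenicity by 50%.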
A general note: Damage to the host cells serves as the signal in cytopathic effect assays.

Data set [10] addresses Protease (Human immunodeficiency virus 1) (UniProt Q9YQ12). In words: Inhibition of HIV1 protease. The method, boiled down:
(§2)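 HIV-1 protease was preincubated with inhibitor (DMSO) for 20 min at room temperature in 0.1 M MES, 0.2 M NaCl, 5 mM EDTA, pH 5.5. The reaction was started with substrate Lys-Ala-Arg-Val-Leu-Phe(NO₂)-Glu-Ala-Met, and hydrolysis was followed as the A280 decrease over 40 min. Inhibition ratio was taken from Ai/A₀, with and without inhibitor.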

Data set [11] shares this target. In words: Inhibition of HIV1 protease assessed as decrease in UV absorbance. To be noted: concentration not given here. The method, boiled down: as §2
Data set [12] has as its target Human immunodeficiency virus type 1 integrase (Human immunodeficiency virus 1) (UniProt Q7ZJM1). In words: Inhibition of HIV1 integrase at 20 uM. Further details: scale not given: the % may be the effect or the level left. The method, boiled down:
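Recombinant HIV-1 integrase (E. coli) was preincubated with compound for 30 min. It was then incubated for 30 min at 37 °C on plate-immobilized donor duplex in Tris–HCl pH 7.8, 25 mM NaCl, 7.5 mM MgCl₂, 5 mM β-mercaptoethanol and BSA. Biotinylated target duplex was added for 1 h at 37 °C. Integration products were detected by pNPP phosphatase read-out at A405, and inhibition was taken as the decrease in final absorbance.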

In data set [13] the test system is Simian immunodeficiency virus. In words: Antiviral activity against SIV in human CEM cells assessed as inhibition of virus-induced cytopathogenicity at 10 uM. In kind it is functional, CCRF-CEM. On the set-up: scale not given: the % may be the effect or the level left.
The target of data set [14] is Protease (Human immunodeficiency virus 1) (UniProt Q9YQ12). The data set can be described thus: Inhibition of HIV1 protease assessed as decrease in UV absorbance at 10 uM. The method, boiled down:
as §2

[15] abbreviates: Simian immunodeficiency virus, CCRF-CEM, read-out: EC50.

The source made the active and inactive calls. The calls are words filed in the database; no cut-off is given here.

Sequence of Structural capsid protein (Human immunodeficiency virus 1) (Q76129 as listed by the source): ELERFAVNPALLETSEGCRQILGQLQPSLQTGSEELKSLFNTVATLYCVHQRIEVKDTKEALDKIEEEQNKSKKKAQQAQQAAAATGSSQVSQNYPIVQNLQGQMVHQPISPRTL
T1 sequence (P62937 whole entry): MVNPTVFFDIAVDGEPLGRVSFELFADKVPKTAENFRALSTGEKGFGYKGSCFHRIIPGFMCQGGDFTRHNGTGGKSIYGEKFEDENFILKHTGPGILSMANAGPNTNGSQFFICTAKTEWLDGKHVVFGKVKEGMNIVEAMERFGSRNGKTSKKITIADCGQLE
Sequence of Protease (Human immunodeficiency virus 1) (Q9YQ12 as listed by the source): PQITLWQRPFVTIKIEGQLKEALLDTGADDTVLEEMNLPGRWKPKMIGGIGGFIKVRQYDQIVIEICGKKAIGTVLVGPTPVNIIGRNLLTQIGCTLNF
Sequence of Human immunodeficiency virus type 1 integrase (Human immunodeficiency virus 1) (Q7ZJM1 as listed by the source): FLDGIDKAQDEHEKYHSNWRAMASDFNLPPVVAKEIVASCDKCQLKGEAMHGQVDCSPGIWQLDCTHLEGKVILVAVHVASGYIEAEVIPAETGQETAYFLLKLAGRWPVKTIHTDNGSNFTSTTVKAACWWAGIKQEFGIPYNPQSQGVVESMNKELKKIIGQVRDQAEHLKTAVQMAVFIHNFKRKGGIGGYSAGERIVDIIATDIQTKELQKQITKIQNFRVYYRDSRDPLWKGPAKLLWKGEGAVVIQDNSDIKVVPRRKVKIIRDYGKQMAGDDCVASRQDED

Usually IC50 stands for the concentration that gives 50% inhibition. Usually Kd stands for a measure of binding affinity in units of concentration. As usually defined, the EC50 is the concentration needed to bring the measured effect to its halfway point. Take `Cc1cc(NS(=O)(=O)c2ccc(NC(=S)Nc3cccc(Cl)c3)cc2)no1`: the Activity (milli optical density/minute) was 11.4 in data set [1], 15.8 in data set [4], 38.4 in [5] and 43.2 in [6]. Further, the CC50 in data set [2] is 91.9 µM. Also, the selectivity ratio in [3] worked out at 92. In addition, the IC50 in data set [7] was found to be 0.33 µM. The Kd in [8] was found to be 79.6 µM. Moreover, the EC50 in data set [9] (setting [15]) came out at 1 µM.

As a reminder, the inhibition is the percentage by which the read-out fell short of the control. For the compound `O=C1OCc2ccc(NC(=S)Nc3cccc(Cl)c3)cc21`, the result in data set [10] was inactive. Besides, the CC50 in data set [2] stood at 86 µM. Besides, in data set [11], the inhibition is < 5%. Further, the selectivity ratio in data set [3] is 20. For the same compound, in [4], the Activity (milli optical density/minute) came to 49.2. Also, the Kd in data set [8] is 133 µM. For the same compound, the EC50 in data set [9] (setting [15]) was 4.2 µM. Also, the Activity in data set [12] is < 20%.

On to `O=S(=O)(Nc1nccs1)c1ccc(NC(=S)Nc2ccc(Cl)cc2)cc1`, for which the result in [10] was inactive. Also, the CC50 in data set [2] was found to be 19.1 µM. Also, the selectivity ratio in data set [3] is 3. For the same compound, the Activity (milli optical density/minute) in data set [4] was found to be 52.5. Further, half-maximal inhibition in data set [7] (IC50) required 0.13 µM. Further, in [8], the Kd stood at 51 µM. The EC50 in data set [9] (setting [15]) is 5.7 µM. The Activity in data set [12] was < 20%.

For `C/C=C/C[C@@H](C)[C@@H](O)[C@H]1C(=O)N[C@@H](CC)C(=O)N(C)CC(=O)N(C)[C@@H](CC(C)C)C(=O)N[C@@H](C(C)C)C(=O)N(C)[C@@H](CC(C)C)C(=O)N[C@@H](C)C(=O)N[C@H](C)C(=O)N(C)[C@@H](CC(C)C)C(=O)N(C)[C@@H](CC(C)C)C(=O)N(C)[C@@H](C(C)C)C(=O)N1C` [CYCLOSPORINE], the Activity in data set [13] is given as <10%. Moreover, the concentration for a half-maximal effect (EC50) entry in data set [9] (ccrf-cem) is on record as “Not Active”.

With `CC(C)(C)NC(=O)[C@@H]1CN(Cc2cccnc2)CCN1C[C@@H](O)C[C@@H](Cc1ccccc1)C(=O)N[C@H]1c2ccccc2C[C@H]1O`, the inhibition in [14] was > 90%.

As for `Cc1cc(NS(=O)(=O)c2ccc(NC(=S)Nc3ccc(Cl)cc3)cc2)no1`, the Activity (milli optical density/minute) amounted to 19.4 in data set [1], 29 in data set [4], 42 in data set [5] and 52.2 in data set [6]. Besides, in [2], the CC50 came to 37.8 µM. For the same compound, the selectivity ratio in data set [3] worked out at 9. In addition, it took 0.69 µM to reach half-maximal inhibition in data set [7] (IC50). Moreover, the equilibrium dissociation constant (Kd) in data set [8] amounted to 107 µM. The EC50 in data set [9] (setting [15]) was 4.1 µM.

With `Cc1cc(NS(=O)(=O)c2ccc(NC(=S)Nc3ccc(C)c(Cl)c3)cc2)no1`, in data set [2], the CC50 is 74.4 µM. The inhibition in data set [11] was < 5%. In data set [3], the selectivity ratio was found to be 127. For the same compound, the Activity (milli optical density/minute) in data set [4] is 36.4. The compound further displayed an IC50 in data set [7] of 0.65 µM. For the same compound, the Kd in data set [8] came out at 55.8 µM. Besides, the EC50 in data set [9] (setting [15]) was found to be 0.6 µM.
